Consider 16 molecules from PMC6718330 (European journal of medicinal chemistry, 2019).

For data set [1], the target named is T1, cruzain (Trypanosoma cruzi, UniProt P25779). Put plainly: Aggregation assays against cruzain. It is filed as biochemical. To be noted: for Sensitivity of inhibition to pre-incubation with BSA: BSA 2 mg/mL in Triton X-100 0.001%; for Sensitivity of inhibition to detergent (Triton X-100): absence, 0.01% and 0.1% Triton X-100, 10 min pre-incubation with cruzain. An outline of the steps: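 Recombinant cruzain (1 nM) was pre-incubated with the test compound for 10 min at room temperature, with no Triton X-100, 0.01% or 0.1% Triton X-100. Percent inhibition was compared across detergent levels. In a BSA variant, compound sat 5 min with BSA (2 mg/mL in 0.001% Triton), then 5 min with cruzain, before substrate was added, run alongside a BSA-free control. Fluorogenic Z-FR-AMC read-out was at 340/440 nm.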

Another data set concerns cruzain and rhodesain. Briefly: Primary screen of the MMV400 at 5 µM against cruzain and rhodesain. It is filed as biochemical, Trypanosoma cruzi; Trypanosoma brucei. Conditions: primary screen at 5 µM. An outline of the steps:
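Fluorimetric screen of the library at 5 µM against recombinant cruzain and rhodesain (1 nM each). Substrate was 2.5 µM Z-FR-AMC in 0.1 M sodium acetate pH 5.5 with 0.01% Triton X-100 and 1 mM β-mercaptoethanol. Runs had no pre-incubation or 10 min enzyme–compound pre-incubation, two duplicates each. AMC release was read at 340/440 nm for 5 min at 12 s intervals; DMSO and E-64 served as controls.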

A further data set deals with T.cruzi (Y strain). Briefly: Trypomastigote release from T. cruzi-infected peritoneal macrophages. To be noted: 50 µM. It is filed as cell-based, Trypanosoma cruzi.
The target in data set [2] is T1, cruzain. Put plainly: Cruzain enzymatic assay. Format: biochemical. To be noted: for Mechanism of inhibition against cruzain: Lineweaver-Burk plots.
The test system of data set [3] is Nitric oxide levels in macrophage culture. Put plainly: Nitric oxide detection. Format: cell-based, mouse. To be noted: culture supernatant after 11 days; 12 at 3.125 µM, IFN-γ 100 ng/mL. In short, it runs like this:
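Peritoneal macrophages from thioglycolate-elicited female C57BL/6 mice (8–10 wk) were plated at 2 × 10^5/well, adhered 3 h, then rested overnight. They were infected 2 h with Y-strain T. cruzi trypomastigotes (5:1 parasite:cell), washed, then given test compound or IFN-γ at 37°C, 5% CO2. Day-11 supernatant plus Griess reagent, 10 min, A540 for nitrite. Three independent experiments in triplicate; mean ± SEM.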

Data set [4] has as its system Peritoneal macrophages of C57BL/6 mice. Briefly: LDH cytotoxicity assay in peritoneal macrophages. Format: cell-based, mouse. To be noted: 3.125 µM, 24 h.
The target of another data set is rhodesain (Trypanosoma brucei rhodesiense, UniProt Q95PM0). Briefly: Rhodesain enzymatic assay. It is filed as biochemical.
In a further data set the target is rat cathepsin B (Rattus norvegicus, UniProt P00787). Briefly: Cathepsin B inhibition assay. Format: biochemical. Conditions: read-out: Inhibition of cathepsin B (greatest observed). An outline of the steps: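 Buffer: 100 mM sodium phosphate, 100 mM NaCl, 1 mM EDTA, 1 mM DTT, 0.01% CHAPS, 25°C. Test compound at 100 µM or 50 µM, with or without 5 min enzyme pre-incubation. Fluorescence at 380/440 nm for 15 min. Percent inhibition versus 2% DMSO; E64 1 µM positive control. Two independent experiments, each in triplicate.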

Entries after “also recorded” stand apart in the source; their conditions may differ.

T1 sequence (P25779 123-467): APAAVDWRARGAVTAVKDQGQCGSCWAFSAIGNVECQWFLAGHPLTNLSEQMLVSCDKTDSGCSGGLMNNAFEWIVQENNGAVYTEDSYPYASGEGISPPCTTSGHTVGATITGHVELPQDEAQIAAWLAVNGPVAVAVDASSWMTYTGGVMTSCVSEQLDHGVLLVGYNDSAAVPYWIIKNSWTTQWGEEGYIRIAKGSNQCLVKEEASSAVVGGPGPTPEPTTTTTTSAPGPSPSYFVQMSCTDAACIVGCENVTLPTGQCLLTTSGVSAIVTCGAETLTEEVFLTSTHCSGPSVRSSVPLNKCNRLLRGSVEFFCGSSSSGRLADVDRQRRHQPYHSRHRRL
rat cathepsin B, sequence (P00787 80-339): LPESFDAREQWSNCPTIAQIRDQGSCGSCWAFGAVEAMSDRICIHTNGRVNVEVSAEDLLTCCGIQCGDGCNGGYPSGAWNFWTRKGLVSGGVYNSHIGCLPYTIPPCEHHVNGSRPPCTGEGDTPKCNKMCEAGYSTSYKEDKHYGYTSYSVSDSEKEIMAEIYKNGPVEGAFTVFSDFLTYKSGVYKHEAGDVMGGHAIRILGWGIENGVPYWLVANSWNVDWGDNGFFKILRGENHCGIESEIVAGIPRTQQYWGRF

Regarding `COCCNCC(O)Cn1c2ccc(Cl)cc2c2cc(Cl)ccc21` (stereo not shown) [Compound 8], on cruzain [1], the “Sensitivity of inhibition to pre-incubation with BSA” value (from here on “Sensitivity of inhibition … with BSA”) is listed as “sensitive to pre-incubation with bovine serum albumin” and the “Sensitivity of inhibition to detergent (Triton X-100)” value was “highly sensitive to Triton”. For the same molecule, in the data set on cruzain and rhodesain, the “Over 50% cruzain and rhodesain inhibition?” value is on record as “no”.
`COc1ccc2sc(N(Cc3cccnc3)C(=O)c3ccc(C#N)cc3)nc2c1` [Compound 13]: the “Over 50% cruzain and rhodesain inhibition?” value in the data set with cruzain and rhodesain is given as “yes”.
On the same count and under the same terms, for `Cc1ccc(C(=O)c2oc3ccc4c(C)cc(=O)oc4c3c2C)cc1` [Compound 11] the value was “yes”; for `CC(=O)c1ccc(NC(=O)CSc2nc(-c3ccccc3Cl)ns2)cc1` [Compound 10], “yes”; for `Cc1cc(Nc2ccc(C)c(Cl)c2)n2nc(C(F)(F)F)nc2n1` [Compound 3], “no”.
Regarding `CCOC(=O)c1c(C)n(-c2ccccc2)c2ccc(OC(=O)c3cc(OC)c(OC)c(OC)c3)cc12` [Compound 9], the “Over 50% cruzain and rhodesain inhibition?” value with cruzain and rhodesain was “yes”.
Take `Cc1nc2ccccc2c(O)c1CC=C(Cl)Cl` [Compound 4]: the “Over 50% cruzain and rhodesain inhibition?” value with cruzain and rhodesain is recorded as “yes”.
Take `COCCNC(=O)c1ccc(OC2CCN(Cc3ccc(F)c(F)c3)CC2)c(Cl)c1` [Compound 15]: in the data set on cruzain and rhodesain, the “Over 50% cruzain and rhodesain inhibition?” value was “yes”. In the data set on T.cruzi (Y strain), the “Trypanocidal activity in initial screen” value was “trypanocidal activity”.
Take `CCOc1ccc(/C=C/c2nc(=O)c3ccccc3o2)cc1` [Compound 1]: in the data set on cruzain and rhodesain, the “Over 50% cruzain and rhodesain inhibition?” value was “yes”.
`CCOc1cccc(C(=O)Nc2ccc(-c3nc4ccccc4[nH]3)cc2)c1` [Compound 6]: on cruzain [1], the “Fluorescence in the assays (signal interference)” value was “displayed fluorescence in the assays”, the “Sensitivity of inhibition … with BSA” value is recorded as “sensitive to pre-incubation with bovine serum albumin” and the “Sensitivity of inhibition to detergent (Triton X-100)” value was “highly sensitive to Triton”. The “Hill slope of dose-response curve” value on cruzain [2] (cruzain dose-response curve) stood at 3.9. Besides, the “Over 50% cruzain and rhodesain inhibition?” value in the data set with cruzain and rhodesain is “yes”.
For the molecule `Cl.Cl.Clc1cc(Br)ccc1-c1ccc(CNCC2CCNCC2)o1` [Compound 12, 1-[5-(4-Bromo-2-chlorophenyl)-2-furyl]-N-(4-piperidinylmethyl)methanamine dihydrochloride], the Nitric oxide production entry in data set [3] is “independent of NO release”. Moreover, the “Sensitivity of inhibition … with BSA” value at cruzain [1] is listed as “not sensitive to detergent nor BSA incubation”. Moreover, the “Cytotoxicity against macrophages (LDH levels)” value in data set [4] is “low toxicity against murine macrophages; also recorded: did not exhibit cytotoxic activity”. On cruzain [2], the “Mechanism of inhibition against cruzain” value is “competitive inhibition”. Moreover, the “Over 50% cruzain and rhodesain inhibition?” value with cruzain and rhodesain is “no”. Further, the “Trypanocidal activity in initial screen” value in the data set on T.cruzi (Y strain) is “trypanocidal activity”.
For the molecule `Cn1c(=O)n(C)c2cc(CNCCNc3ccnc4cc(Cl)ccc34)ccc21` [Compound 2], the “Sensitivity of inhibition … with BSA” value at cruzain [1] is given as “not sensitive to detergent nor BSA incubation”. The “Over 50% cruzain and rhodesain inhibition?” value with cruzain and rhodesain is “yes”. Affinity at rhodesain was put at a Ki of 1400 nM. Besides, the “Mechanism of inhibition versus rhodesain” value on rhodesain (Lineweaver-Burk plots) is “mixed mechanism; also recorded: mixed-type inhibitor”. For the same molecule, the “Trypanocidal activity in initial screen” value in the data set on T.cruzi (Y strain) is reported as “trypanocidal activity”.
Consider `FC(F)(F)c1cccc(CNC2CCN(CCc3ccccc3)CC2)c1` [Compound 14], for which, in the data set with cruzain and rhodesain, the “Over 50% cruzain and rhodesain inhibition?” value is on record as “yes”.
As to `c1ccc(CNc2nc(Nc3ccccc3)nc3ccccc23)cc1` [Compound 7], on rat cathepsin B, the inhibition (commonly the share of the control response that was lost under treatment) at 100 µM is 29%. Also, the “Detergent sensitivity of inhibition at 50 µM” value at cruzain [1] (50 µM compound) is “some detergent-sensitivity”. Also, at cruzain [1], the “Sensitivity of inhibition … with BSA” value is given as “not sensitive to detergent nor BSA incubation”. Also, the “Mechanism of inhibition against cruzain” value on cruzain [2] is given as “competitive inhibition”. For the same molecule, the “Over 50% cruzain and rhodesain inhibition?” value with cruzain and rhodesain is “yes”. Moreover, in the data set with T.cruzi (Y strain), the “Trypanocidal activity in initial screen” value is listed as “trypanocidal activity”.
`c1ccc(-c2ccc(-c3nc4ccccc4[nH]3)cc2)cc1` [Compound 5]: at cruzain [1], the “Fluorescence in the assays (signal interference)” value is recorded as “displayed fluorescence in the assays”, the “Sensitivity of inhibition … with BSA” value was “sensitive to pre-incubation with bovine serum albumin” and the “Sensitivity of inhibition to detergent (Triton X-100)” value is reported as “highly sensitive to Triton”. For the same molecule, in the data set with cruzain and rhodesain, the “Over 50% cruzain and rhodesain inhibition?” value is on record as “yes”.

B1: IFN-γ: Interferon gamma (100 ng/mL, Sigma) used to stimulate macrophages as comparison treatment (protein, UniProt P01579 24-161, looked up)
Interferon gamma: QDPYVKEAENLKKYFNAGHSDVADNGTLFLGILKNWKEESDRKIMQSQIVSFYFKLFKNFKDDQSIQKSVETIKEDMNVKFFNSNKKKRDDFEKLTNYSVTDLNVQRKAIHELIQVMAELSPAAKTGKRKRSQMLFRG
As to B1, the Nitric oxide production result in data set [3] is reported as “increased”.
